# Reference: PMC355911 (Journal of Insect Science, 2002)
# Legend:
# DmEcR/DmUSP = target: T1, DmEcR/DmUSP (Drosophila melanogaster, UniProt P34021); assay: UV-irradiation of receptor complex with ligand, then [3H]ponasterone A binding; conditions: ligand 100 nM, 350 nm for 20 min, [3H]ponA 2.55 nM
# T1 sequence (P34021 1-878): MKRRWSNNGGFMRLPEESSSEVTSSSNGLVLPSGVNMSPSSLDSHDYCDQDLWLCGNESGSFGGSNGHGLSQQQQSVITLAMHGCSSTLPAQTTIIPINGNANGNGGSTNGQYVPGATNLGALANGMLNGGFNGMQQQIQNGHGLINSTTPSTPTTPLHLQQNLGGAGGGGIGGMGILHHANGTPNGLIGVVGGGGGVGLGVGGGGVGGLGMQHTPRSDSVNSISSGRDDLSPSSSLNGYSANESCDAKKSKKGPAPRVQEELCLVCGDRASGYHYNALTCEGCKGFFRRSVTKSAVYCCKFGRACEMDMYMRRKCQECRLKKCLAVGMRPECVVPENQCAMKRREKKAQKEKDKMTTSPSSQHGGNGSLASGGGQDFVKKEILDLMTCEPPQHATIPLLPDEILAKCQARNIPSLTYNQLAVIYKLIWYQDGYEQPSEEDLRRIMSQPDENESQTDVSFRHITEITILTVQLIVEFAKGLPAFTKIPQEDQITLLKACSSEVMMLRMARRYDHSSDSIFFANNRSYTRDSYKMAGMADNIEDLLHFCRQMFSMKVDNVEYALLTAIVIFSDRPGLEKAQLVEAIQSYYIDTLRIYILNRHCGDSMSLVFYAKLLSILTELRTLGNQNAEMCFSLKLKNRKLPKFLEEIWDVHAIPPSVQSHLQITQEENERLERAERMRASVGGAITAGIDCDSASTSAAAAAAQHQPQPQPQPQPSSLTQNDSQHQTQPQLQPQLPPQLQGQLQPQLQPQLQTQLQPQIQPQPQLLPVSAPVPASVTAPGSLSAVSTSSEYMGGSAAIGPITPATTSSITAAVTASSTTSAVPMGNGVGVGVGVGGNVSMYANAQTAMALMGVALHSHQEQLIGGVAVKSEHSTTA
# T1 sequence (P20153 1-508 partner): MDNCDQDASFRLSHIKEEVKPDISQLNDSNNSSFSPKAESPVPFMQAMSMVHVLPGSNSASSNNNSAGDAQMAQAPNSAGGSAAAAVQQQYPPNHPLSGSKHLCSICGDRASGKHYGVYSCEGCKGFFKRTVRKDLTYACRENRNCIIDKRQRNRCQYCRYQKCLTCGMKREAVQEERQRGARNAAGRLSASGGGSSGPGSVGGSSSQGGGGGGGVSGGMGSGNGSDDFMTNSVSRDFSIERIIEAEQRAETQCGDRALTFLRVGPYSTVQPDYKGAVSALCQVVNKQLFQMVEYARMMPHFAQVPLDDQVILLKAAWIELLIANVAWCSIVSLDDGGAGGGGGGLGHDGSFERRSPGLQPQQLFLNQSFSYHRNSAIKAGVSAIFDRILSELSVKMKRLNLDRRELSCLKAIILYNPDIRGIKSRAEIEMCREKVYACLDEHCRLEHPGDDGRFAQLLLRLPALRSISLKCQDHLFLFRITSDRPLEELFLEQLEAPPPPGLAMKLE
# How it was run: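 Crude extracts of bacterially expressed DmEcR/DmUSP were incubated with 100 nM ligand at 7°C for 16 h to equilibrium. Samples were irradiated in quartz tubes on a merry-go-round at 350 nm for 20 min, with non-irradiated controls. Unbound steroid was stripped with fatty-acid-free BSA plus dextran-coated charcoal (10 mM Tris/HCl, pH 7.2), 5 min ice-cold, then spun at 13,000 × g. Supernatant was equilibrated with 2.55 nM [3H]ponA at 7°C, DCC-stripped again, and scintillation-counted. Duplicates.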
# CfEcR/CfUSP = target: T2, CfEcR/CfUSP (Choristoneura fumiferana, UniProt O77255); assay: UV-irradiation of receptor complex with ligand, then [3H]ponasterone A binding; conditions: ligand 100 nM, 350 nm for 20 min, [3H]ponA 2.55 nM
# T2 sequence (O77255 1-541): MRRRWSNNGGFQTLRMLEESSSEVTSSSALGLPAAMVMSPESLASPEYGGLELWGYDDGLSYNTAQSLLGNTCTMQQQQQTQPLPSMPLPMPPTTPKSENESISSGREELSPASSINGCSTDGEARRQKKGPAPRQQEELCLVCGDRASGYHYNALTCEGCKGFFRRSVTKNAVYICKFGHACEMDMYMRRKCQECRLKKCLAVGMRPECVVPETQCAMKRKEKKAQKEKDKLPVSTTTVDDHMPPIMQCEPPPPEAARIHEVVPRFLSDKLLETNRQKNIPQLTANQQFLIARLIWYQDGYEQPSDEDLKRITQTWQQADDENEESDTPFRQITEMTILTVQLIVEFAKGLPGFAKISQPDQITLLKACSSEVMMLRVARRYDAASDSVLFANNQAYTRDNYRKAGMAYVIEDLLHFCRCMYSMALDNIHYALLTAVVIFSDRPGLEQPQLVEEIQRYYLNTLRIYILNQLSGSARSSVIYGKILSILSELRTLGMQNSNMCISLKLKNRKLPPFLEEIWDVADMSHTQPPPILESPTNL
# T2 sequence (O76202 1-472 partner): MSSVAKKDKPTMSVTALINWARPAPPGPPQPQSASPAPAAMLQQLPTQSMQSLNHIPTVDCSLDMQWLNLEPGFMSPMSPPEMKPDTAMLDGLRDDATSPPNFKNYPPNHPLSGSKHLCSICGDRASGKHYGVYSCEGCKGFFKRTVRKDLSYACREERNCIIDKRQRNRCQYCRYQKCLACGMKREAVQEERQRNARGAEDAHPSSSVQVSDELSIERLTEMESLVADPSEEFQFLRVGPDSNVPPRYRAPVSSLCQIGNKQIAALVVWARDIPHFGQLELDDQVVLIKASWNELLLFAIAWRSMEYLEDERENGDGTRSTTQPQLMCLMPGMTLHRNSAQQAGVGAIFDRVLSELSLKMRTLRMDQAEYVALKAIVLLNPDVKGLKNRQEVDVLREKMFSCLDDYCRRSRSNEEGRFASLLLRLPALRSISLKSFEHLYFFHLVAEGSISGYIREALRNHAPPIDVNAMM
SMILES,binding capacity for [3H]ponasterone A after irradiation with ligand (in words) (DmEcR/DmUSP; listed as 20E),binding capacity for [3H]ponasterone A after irradiation with ligand (in words) (CfEcR/CfUSP; listed as 20E),binding capacity for [3H]ponasterone A after irradiation with ligand (in words) (DmEcR/DmUSP),binding capacity for [3H]ponasterone A after irradiation with ligand (in words) (CfEcR/CfUSP)
"CC(C)(O)CC[C@@H](O)[C@](C)(O)[C@H]1CC[C@@]2(O)C3=CC(=O)[C@@H]4C[C@@H](O)[C@@H](O)C[C@]4(C)[C@H]3CC[C@]12C [compound 1, 20-hydroxyecdysone]",no blocking,no blocking,–,–
"CC(C)CC[C@@H](O)[C@](C)(O)[C@H]1CC[C@@]2(O)C3=CC(=O)[C@@H]4C[C@@H](O)[C@@H](O)C[C@]4(C)C3=CC[C@]12C [compound 5, dacryhainansterone]",–,–,significantly reduced,significantly reduced
